Reference: ChEMBL document CHEMBL1765004 (2011)
Activity calls are given as the source filed them. The rule behind the calls is not given here.

How the values were obtained:
HCT-116 [1] = assay: Anticancer activity against human HCT116 cells; format: functional
Procedure, shortened: (§1)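 NCI-DTP 60 cell line screen; GI50 values supplied by NCI-DTP. HCT-116 GI50 for some entries determined instead by a separate group (Henry Ford Hospital). Compounds failing initial single-dose testing at 10 μM (<25% growth inhibition) were not taken to five-dose testing.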

MDA-MB-231 = assay: Anticancer activity against human MDA-MB-231 cells; format: functional; procedure, shortened: as §1
IGROV-1 = assay: Anticancer activity against human IGROV1 cells; format: functional; procedure, shortened: as §1
U-251 = assay: Anticancer activity against human U251 cells; format: functional; procedure, shortened: as §1
NCI-H522 = assay: Anticancer activity against human NCI-H522 cells; format: functional; procedure, shortened: as §1
DU-145 = assay: Anticancer activity against human DU145 cells; format: functional; procedure, shortened: as §1
A498 = assay: Anticancer activity against human A498 cells; format: functional; procedure, shortened: as §1
LOX IMVI = assay: Anticancer activity against human LOXIMVI cells; format: functional; procedure, shortened: as §1
HCT-116 [2] = assay: Antimicrofilament activity in human HCT116 cells assessed as loss of microfilament at 0.05 uM by rhodamine-phalloidin staining; format: functional, cell-based
HCT-116 [3] = assay: Antimicrofilament activity in human HCT116 cells assessed as loss of microfilament at 0.01 uM by rhodamine-phalloidin staining; format: functional, cell-based
HCT-116 [4] = assay: Antimicrofilament activity in human HCT116 cells assessed as loss of microfilament at 0.1 uM by rhodamine-phalloidin staining; format: functional, cell-based
HCT-116 [5] = assay: Antimicrofilament activity in human HCT116 cells assessed as total loss of microfilament network at 1 uM by rhodamine-phalloidin staining; format: functional, cell-based
HCT-116 [6] = assay: Antimicrofilament activity in human HCT116 cells assessed as total loss of microfilament network at 0.5 uM by rhodamine-phalloidin staining; format: functional, cell-based
HCT-116 [7] = assay: Antimicrofilament activity in human HCT116 cells assessed as total loss of microfilament network at 5 uM by rhodamine-phalloidin staining; format: functional, cell-based
HCT-116 [8] = assay: Antimicrofilament activity in human HCT116 cells assessed as complete loss of microfilament network at 0.5 uM to 5 uM by rhodamine-phalloidin staining
PC-3 = assay: Growth inhibition against human PC3 cells assessed as disruption of actin cytoskeleton; format: functional
LNCaP = assay: Growth inhibition against human LNCAP cells assessed as disruption of actin cytoskeleton; format: functional
[9] = Growth inhibition against human TSU-Pr1 cells assessed as disruption of actin cytoskeleton; format: functional
HCT-116 [10] = assay: Cytotoxicity against human HCT116 cells assessed as time required to kill 90% of tumor cells at 0.004 uM by clonogenic assay; format: functional
Procedure, shortened: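 Clonogenic assay: HCT-116 seeded at 200–20 000 cells per 60 mm dish in RPMI + 10% FBS. Drug was given at 1 mg/mL and 10-fold dilutions for 2 h or 24 h, then replaced with drug-free medium, or given continuously. After 7 days colonies were stained with methylene blue and those of ≥50 cells counted, normalized to untreated control. Repeats spanned 100–0.1% survival; endpoint was 90% kill.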

HCT-116 [11] = assay: Antimicrofilament activity in human HCT116 cells assessed as loss of microfilament network at 0.5 uM by rhodamine-phalloidin staining; format: functional, cell-based
HCT-116 [12] = assay: Antimicrofilament activity in human HCT116 cells assessed as additional loss of microfilament at 1 uM by rhodamine-phalloidin staining; format: functional, cell-based
HCT-116 [13] = assay: Antimicrofilament activity in human HCT116 cells assessed as additional loss of microfilament at 5 uM by rhodamine-phalloidin staining; format: functional, cell-based
HCT-116 [14] = assay: Antimicrofilament activity in human HCT116 cells assessed as complete loss of microfilament network at GI50 concentration by rhodamine-phalloidin staining; format: functional, cell-based
HCT-116 [15] = assay: Antimicrofilament activity in human HCT116 cells assessed as additional loss of microfilament network at 0.5 uM by rhodamine-phalloidin staining; format: functional, cell-based
HCT-116 [16] = assay: Antimicrofilament activity in human HCT116 cells assessed as loss of microfilament at 1 uM by rhodamine-phalloidin staining; format: functional, cell-based
HCT-116 [17] = assay: Antimicrofilament activity in human HCT116 cells assessed as loss of microfilament at 5 uM by rhodamine-phalloidin staining; format: functional, cell-based
HCT-116 [18] = assay: Antimicrofilament activity in human HCT116 cells assessed as additional loss of microfilament at 0.1 uM by rhodamine-phalloidin staining; format: functional, cell-based
HCT-116 [19] = assay: Anticancer activity against human HCT116 cells at 10 uM; format: functional

Structure (SMILES) | GI50 (HCT-116 [1]) | GI50 (MDA-MB-231) | GI50 (IGROV-1) [nM] | GI50 (U-251) [nM] | GI50 (NCI-H522) [nM] | GI50 (DU-145) [nM] | GI50 (A498) [nM] | GI50 (LOX IMVI) [nM] | Activity (HCT-116 [2]) | Activity (HCT-116 [3]) | Activity (HCT-116 [4]) | Activity (HCT-116 [11]) | other results
C/C1=C\[C@H](C)C[C@H](C)OC(=O)C[C@H](c2ccc(O)cc2)NC(=O)[C@@H](Cc2c[nH]c3ccccc23)N(C)C(=O)[C@H](C)NC(=O)[C@@H](C)C1 [JASPLAKINOLIDE Q] | 50 nM | 70 nM | 10 | 30 | 160 | 100 | 80 | 20 | – | – | – | – | –
C/C1=C\[C@H](C)C[C@H](C)OC(=O)C[C@H](c2ccc(O)cc2)NC(=O)[C@@H](Cc2c(Br)[nH]c3cc(Br)ccc23)N(C)C(=O)[C@H](C)NC(=O)[C@@H](C)C1 [JASPLAKINOLIDE R1] | 60 nM | 90 nM | 30 | 30 | 3 | 310 | 40 | 40 | inactive | inactive | inactive | – | Activity (HCT-116 [5]): Active; Activity (HCT-116 [6]): Active; Activity (HCT-116 [7]): Active; Activity (HCT-116 [8]): Active
C/C1=C\[C@H](C)C[C@H](C)OC(=O)C[C@H](c2ccc(O)cc2)NC(=O)[C@@H](Cc2c(Br)[nH]c3ccccc23)NC(=O)[C@H](C)NC(=O)[C@@H](C)C1 [JASPLAKINOLIDE M] | 130 nM | 210 nM | 30 | 60 | 200 | 250 | 170 | 20 | – | – | – | – | –
C/C1=C\[C@H](C)C[C@H](C)OC(=O)C[C@H](c2ccc(O)cc2)NC(=O)[C@@H](Cc2c(Br)[nH]c3ccccc23)N(C)C(=O)[C@H](C)NC(=O)[C@@H](C)C1 [JASPAMIDE] | 40 nM | 10 nM | 20 | 70 | 30 | 30 | 30 | 10 | inactive | inactive | inactive | – | GI50 (PC-3): 65000 nM; GI50 (LNCaP): 41000 nM; GI50 [9]: 170000 nM; Time (HCT-116 [10]): 7 days; Activity (HCT-116 [5]): Active; Activity (HCT-116 [6]): Active; Activity (HCT-116 [7]): Active; Activity (HCT-116 [8]): Active
COC(=O)C[C@@H](NC(=O)[C@@H](Cc1c(Br)[nH]c2ccccc12)N(C)C(=O)[C@H](C)NC(=O)[C@@H](C)C/C(C)=C/[C@H](C)C[C@H](C)O)c1ccc(O)cc1 | 270 nM | – | – | – | – | – | – | – | inactive | inactive | inactive | Active | Activity (HCT-116 [12]): Active; Activity (HCT-116 [13]): Active
CCOC(=O)C[C@@H](NC(=O)[C@@H](Cc1c(Br)[nH]c2ccccc12)N(C)C(=O)[C@H](C)NC(=O)[C@@H](C)C/C(C)=C/[C@H](C)C[C@H](C)O)c1ccc(O)cc1 | 280 nM | 740 nM | 170 | 50 | 40 | 3720 | 440 | 160 | inactive | inactive | inactive | Active | Activity (HCT-116 [14]): Active; Activity (HCT-116 [12]): Active; Activity (HCT-116 [13]): Active
C=C1C[C@H](C)C(=O)N[C@@H](C)C(=O)N(C)[C@H](Cc2c(Br)[nH]c3ccccc23)C(=O)N[C@@H](c2ccc(O)cc2)CC(=O)O[C@@H](C)C[C@@H](C)C1=O [JASPLAKINOLIDE B] | 140 nM | 40 nM | – | – | – | – | – | – | inactive | inactive | Active | – | Activity (HCT-116 [15]): Active; Activity (HCT-116 [14]): Active; Activity (HCT-116 [12]): Active; Activity (HCT-116 [13]): Active
C/C1=C\[C@H](C)C[C@H](C)OC(=O)/C=C(/c2ccc(O)c(O)c2)NC(=O)[C@@H](Cc2c(Br)[nH]c3ccccc23)N(C)C(=O)[C@H](C)NC(=O)[C@@H](C)C1 | 3840 nM | 2320 nM | – | – | – | – | – | – | inactive | inactive | inactive | Active | Activity (HCT-116 [16]): inactive; Activity (HCT-116 [17]): inactive
C/C1=C\[C@H](C)C[C@H](C)OC(=O)C[C@H](c2ccc(O)c(O)c2)NC(=O)[C@@H](Cc2c(Br)[nH]c3ccccc23)N(C)C(=O)[C@H](C)NC(=O)[C@@H](C)C1 | 70 nM | 90 nM | 30 | 40 | 60 | 80 | 10 | 7 | Active | inactive | – | – | Activity (HCT-116 [18]): Active; Activity (HCT-116 [5]): Active; Activity (HCT-116 [6]): Active; Activity (HCT-116 [7]): Active; Activity (HCT-116 [8]): Active
C/C(=C\[C@H](C)C[C@H](C)OC(=O)CC(=O)c1ccc(O)c(O)c1)C[C@H](C)C(=O)N[C@@H](C)C(=O)N(C)[C@H](Cc1c(Br)[nH]c2ccccc12)C(N)=O | inactive | inactive | – | – | – | – | – | – | inactive | inactive | inactive | – | Activity (HCT-116 [16]): inactive; Activity (HCT-116 [17]): inactive; inhibition at 10 µM (HCT-116 [19]): < 25%
C/C1=C\[C@H](C)C[C@H](C)OC(=O)C[C@H](c2ccc(O)cc2)NC(=O)[C@@H](Cc2c(Br)[nH]c3ccccc23)N(C)C(=O)[C@H](C)NC(=O)CC1 [JASPLAKINOLIDE F] | 110 nM | 260 nM | 20 | 50 | 610 | 290 | 210 | 30 | – | – | – | – | –
CC[C@@H]1NC(=O)[C@@H](C)C/C(C)=C/[C@H](C)C[C@H](C)OC(=O)C[C@H](c2ccc(O)cc2)NC(=O)[C@@H](Cc2c(Br)[nH]c3ccccc23)N(C)C1=O [JASPLAKINOLIDE D] | 20 nM | 20 nM | 8 | 10 | 30 | 20 | 2 | 3 | – | – | – | – | –
C/C(=C\[C@H](C)C[C@H](C)O)C[C@H](C)C(=O)N[C@@H](C)C(=O)N(C)[C@H](Cc1c(Br)[nH]c2ccccc12)C(=O)N[C@H](CC(=O)O)c1ccc(O)cc1 [JASPLAKINOLIDE Z1] | 13700 nM | 2500 nM | 1760 | 600 | 120 | 18800 | – | 280 | inactive | inactive | inactive | Active | Activity (HCT-116 [16]): inactive; Activity (HCT-116 [17]): inactive
C/C(=C\[C@H](C)C[C@H](C)O)C[C@H](C)C(=O)N[C@@H](C)C(=O)N(C)[C@H](Cc1c(Br)[nH]c2ccccc12)C(N)=O | 11100 nM | 22300 nM | – | – | – | – | – | – | inactive | inactive | inactive | Active | Activity (HCT-116 [16]): inactive; Activity (HCT-116 [17]): inactive
